According to ChEMBL document CHEMBL1148900, “Isolation and characterization of five new tetrasaccharide glycosides from the roots of Ipomoea stans and their cytotoxic activity” (2004):
Converted amounts (≈) assume the structure as drawn. The source made the active and inactive calls. No cut-off for these calls is given here.

Tests used:
Assay type in all cases: functional
OVCAR-5 = experiment: Cytotoxicity against human OVCAR5 cells after 72 hrs; conditions: OVCAR-5, 72 h, read-out: ED50 (the source's name)
In short: (§1)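 Cells kept in RPMI with 10% FBS at 37 °C, 5% CO₂, 100% humidity. Log-phase cells were exposed in triplicate to 0.5–100 μg/mL of compound for 72 h at 37 °C. Cell concentration was measured by protein analysis. ED₅₀ (dose inhibiting 50% of control growth) was read from a semilog plot of concentration (μg/mL) against percent viable cells.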

[1] = (§2) Cytotoxicity against human UISO-SQC1 cells after 72 hrs; conditions: UISO-SQC1, 72 h, read-out: ED50 (the source's name); in short: as §1
HCT-15 = experiment: Cytotoxicity against human HCT15 cells after 72 hrs; conditions: for EC50: HCT-15, 72 h, read-out: ED50 (the source's name); in short: as §1
UISO-SQC1 = experiment: as §2; in short: as §1

| SMILES | EC50 (OVCAR-5) [µg/mL] | EC50 [1] [µg/mL] | EC50 (HCT-15) [µg/mL] | Activity (UISO-SQC1) | Activity (HCT-15) |
| --- | --- | --- | --- | --- | --- |
| CCCCC[C@H]1CCCCCCCCCC(=O)O[C@@H]2[C@@H](O[C@@H]3O[C@H](C)[C@@H](OC(=O)C(C)CC)[C@H](O)[C@H]3O)[C@H](C)O[C@@H](O[C@H]3[C@H](O[C@H]4[C@H](O1)O[C@H](C)[C@@H](O)[C@@H]4O)O[C@H](CO)[C@@H](O)[C@@H]3O)[C@@H]2OC(=O)C(C)CC (some centres not stated) [STANSIN 5] | 1.5 (≈ 1.47 µM) | 4 (≈ 3.91 µM) | 24 (≈ 23.5 µM) |  |  |
| CCCCC[C@H]1CCCCCCCCCC(=O)O[C@@H]2[C@@H](O[C@@H]3O[C@H](C)[C@@H](OC(=O)C(C)C)[C@H](O)[C@H]3O)[C@H](C)O[C@@H](O[C@H]3[C@H](O[C@H]4[C@H](O1)O[C@H](C)[C@@H](O)[C@@H]4O)O[C@H](CO)[C@@H](O)[C@@H]3O)[C@@H]2OC(=O)C(C)CC (some centres not stated) [STANSIN 4] | 5.5 (≈ 5.45 µM) |  |  | inactive | inactive |
| CCCCC[C@H]1CCCCCCCCCC(=O)O[C@@H]2[C@@H](O[C@@H]3O[C@H](C)[C@@H](OC(=O)C(C)C(C)O)[C@H](O)[C@H]3O)[C@H](C)O[C@@H](O[C@H]3[C@H](O[C@H]4[C@H](O1)O[C@H](C)[C@@H](O)[C@@H]4O)O[C@H](COC(=O)C(C)C(C)O)[C@@H](O)[C@@H]3O)[C@@H]2OC(=O)CC(C)C (some centres not stated) [STANSIN 2] | > 25 |  | > 24 |  |  |
| CCCCC[C@H]1CCCCCCCCCC(=O)O[C@@H]2[C@@H](O[C@@H]3O[C@H](C)[C@@H](OC(=O)C(C)C(C)O)[C@H](O)[C@H]3O)[C@H](C)O[C@@H](O[C@H]3[C@H](O[C@H]4[C@H](O1)O[C@H](C)[C@@H](O)[C@@H]4O)O[C@H](COC(=O)C(C)C(C)O)[C@@H](O)[C@@H]3O)[C@@H]2OC(=O)C(C)CC (some centres not stated) [STANSIN 3] | > 25 |  | > 24 |  |  |
| CCCCC[C@H]1CCCCCCCCCC(=O)O[C@@H]2[C@@H](O[C@@H]3O[C@H](C)[C@@H](OC(=O)C(C)C(C)O)[C@H](O)[C@H]3O)[C@H](C)O[C@@H](O[C@H]3[C@H](O[C@H]4[C@H](O1)O[C@H](C)[C@@H](O)[C@@H]4O)O[C@H](COC(=O)C(C)C(C)O)[C@@H](O)[C@@H]3O)[C@@H]2OC(=O)C(C)C (some centres not stated) [STANSIN 1] | > 25 |  | > 24 |  |  |
